Source: PubChem (The Scripps Research Institute Molecular Screening Center)
HCV NS3 hel inh: HCV NS3 helicase inhibition | NS3 helicase DNA unwinding, Cy5 molecular beacon fluorescence | actives 0.56% (n = 290,000) | inhibition, % at 10.9 µM;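 active = inhibition above the mean of all tested compounds plus 3 SD, set per campaign, cut at about 35% in these data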
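System: NS3 helicase fragment of HCV / Schedule: 1 h at 25 °C / Control set: DMSO alone as 0% and 110 µM thioflavine S as 100% / Reagent: Cy5/quencher beacon DNA duplex and ATP to start / Technique: Cy5 fluorescence / Replication: singlicate / Evaluation: % inhibition of end-to-start signal ratio versus controls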
ZTA DNA inh: ZTA (EBV) inhibition in EBNA-1 counter-screen | P03206 | ZTA-DNA binding, fluorescence polarization | inhibition, % at 11 µM | actives 0.15% (n = 320,000); in the data active = inhibition above about 33%
Target sequence (P03206 whole entry, looked up): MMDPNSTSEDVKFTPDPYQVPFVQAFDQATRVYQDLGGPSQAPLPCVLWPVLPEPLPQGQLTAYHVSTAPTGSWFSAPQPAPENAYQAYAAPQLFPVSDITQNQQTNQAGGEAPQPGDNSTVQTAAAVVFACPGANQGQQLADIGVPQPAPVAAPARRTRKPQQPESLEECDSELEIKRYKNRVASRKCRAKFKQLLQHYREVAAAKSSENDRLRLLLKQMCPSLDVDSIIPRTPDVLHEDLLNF
HCV core dimer: blocks dimerization of HCV core protein; TR-FRET GST/Flag-core106 dimerization, 1536-well; inhibition, % at 5 µM; actives 0.33% (n = 300,000); AID 1899;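 active = inhibition above the mean of all tested compounds plus 3 SD, set per screening campaign, cut at about 45% in these data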
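Test system: GST/Flag-tagged HCV core106 proteins; Medium: KF-containing HEPES buffer, pH 7.45, DTT, CHAPS, BSA; Times: compound-protein-antibody incubation 4 h at 22.5 °C; Detection: TR-FRET 671 and 617 nm emission; Benchmarks: wells lacking GST-core106 and wells with excess unlabelled core106.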
EBNA-1 inhibitor: blocks EBNA-1 binding to DNA; EBNA-1 DNA binding, fluorescence polarization; actives 0.34% (n = 300,000); inhibition, % at 14.8 µM; AID 1950; in the data active = inhibition above about 28%
NS3 hel confirm: HCV NS3 helicase inhibition, confirmation assay. shares compounds with HCV NS3 hel inh. NS3 helicase DNA unwinding, Cy5 molecular beacon fluorescence. inhibition, % at 10.9 µM. actives 31% (n = 1,600);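 active = inhibition above the mean of all tested compounds plus 3 SD, cutoff set per campaign, cut at about 36% in these data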
DNA FID counter: counter-screen for HCV NS3 helicase inhibitors: DNA intercalator displacement | shares compounds with HCV NS3 hel inh | DNA fluorescent intercalator displacement, fluorescence | inhibition, % at 7.9 µM | actives 4% (n = 1,600) | AID 1945; in the data active = inhibition above about 37%;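 also: higher means more displacement of ethidium bromide from the DNA hairpin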
DNA FID DR: counter-screen for HCV NS3 helicase inhibitors: DNA intercalator displacement dose response; shares compounds with HCV NS3 hel inh; fluorescent intercalator displacement from DNA, fluorescence; IC50, µM; 120 tested, under 10 active; AID 2172; call rule not given here
Each line names hits and unclear results; the compound was inactive in the other large screens (follow-up assays come after a bar, where shown). Shown are actives, neighbours in structure and some others; about 1.2% of the full set was active somewhere.

CCOc1ccc(/C=c2\sc3nc(-c4ccco4)nn3c2=O)cc1OCC	HCV NS3 hel inh 38, HCV core dimer 70 | NS3 hel confirm 47 | DNA FID counter inactive | DNA FID DR inactive
CC1CCc2c(sc(NC(=O)CCC(=O)O)c2C(=O)NC2CC2)C1 (stereo not drawn)	none
O=C(N1CCC(n2nc(-c3ccccc3)oc2=O)CC1)C1(c2ccccc2)CC1	none
Nc1c(C(=O)O)ccc2c1C(=O)c1ccccc1C2=O	none
O=C(c1cc(C2CC2)nn1-c1ccccc1)N1CCN(Cc2c(F)cccc2Cl)CC1	none (no result: HCV NS3 hel inh, HCV core dimer, EBNA-1 inhibitor)
O=C1c2ccccc2C(=O)N1Cc1nc2ccccc2c(=O)n1CCCn1ccnc1	none (no result: ZTA DNA inh, HCV core dimer, EBNA-1 inhibitor)
COc1ccc(/C=N/NC2=NS(=O)(=O)c3ccccc32)cc1OC(C)=O	HCV NS3 hel inh 52 | NS3 hel confirm inactive | DNA FID counter inactive
CCCCn1c(/C=C/c2ccco2)nc2ccccc21	HCV NS3 hel inh 44 | NS3 hel confirm inactive | DNA FID counter inactive
COc1ccc(CCN2CC(C(=O)N(C)CC(=O)Nc3cccc(F)c3)CC2=O)cc1OC (stereo not drawn)	none
CCC(C)NC(=O)c1cc2cc3ccc(OC)cc3nc2o1 (stereo not drawn)	HCV NS3 hel inh 38 | NS3 hel confirm inactive | DNA FID counter inactive
Cc1ccc(C=C2C(=O)c3ccccc3C2=O)o1	none
COc1ccc(C(=O)[C@H]2[C@H]3C(=O)N(c4ccc(OC(C)=O)cc4)C(=O)[C@H]3C3C=CC=NN32)cc1 (stereo partly drawn)	none
CC(=O)Nc1ccc(NC(=O)CC2Nc3cccc4cccc(c34)NC2=O)cc1 (stereo not drawn)	HCV NS3 hel inh 46 | NS3 hel confirm inactive | DNA FID counter inactive
CC1CCCCN1CCNC(=O)c1ccc2c(c1)N(Cc1ccccc1F)C(=O)c1ccccc1S2=O (stereo not drawn)	none
Nc1c(C(=O)Nc2ccccc2)sc2nc3c(c(-c4ccco4)c12)CCC3	HCV NS3 hel inh 41 | NS3 hel confirm inactive | DNA FID counter inactive
CCCn1c(N)c(N(CCOC)C(=O)CSc2ccccc2)c(=O)[nH]c1=O	none (no result: HCV NS3 hel inh, HCV core dimer, EBNA-1 inhibitor)
CCc1nnc(NS(=O)(=O)c2ccc(NC(=S)NC(=O)c3ccc(OC)cc3)cc2)s1	HCV NS3 hel inh 37 | NS3 hel confirm 52 | DNA FID counter inactive
CCOC(=O)C1(Cc2cccc(Cl)c2)CCCN(C(=O)c2ccoc2C)C1 (stereo not drawn)	HCV NS3 hel inh 44 (no result: ZTA DNA inh, HCV core dimer, EBNA-1 inhibitor) | NS3 hel confirm inactive | DNA FID counter inactive
CCC1=Nc2cc(C(=O)NCc3ccco3)ccc2Sc2ccc(Cl)cc21	HCV NS3 hel inh 37, HCV core dimer 59 | NS3 hel confirm inactive | DNA FID counter inactive
O=C(Nc1ccc(Cl)c(S(=O)(=O)N2CCOCC2)c1)c1cc(-c2ccccn2)nc2ccccc12	none
C[C@H](NC(=O)N1CCn2c1nc1ccccc12)C(=O)NCc1ccc(F)cc1	none
CCOC(=O)CSc1nnc(Cn2nnc3ccccc32)n1-c1ccc(F)cc1	none
COc1cccc2c1-c1c(O)cccc1C2=O	none
O=C(Nc1ccccc1N1CCCC1)c1cccc(-c2cc3ccccc3oc2=O)c1	HCV NS3 hel inh 42 | NS3 hel confirm inactive | DNA FID counter inactive
Oc1ccc(Br)cc1C=Nc1ccc2c3c(cccc13)CC2	HCV NS3 hel inh 48 | NS3 hel confirm inactive | DNA FID counter inactive
Cc1cc(/C=C2\SC(=S)NC2=O)c(C)n1-c1ccc(O)cc1	HCV NS3 hel inh 45 | NS3 hel confirm inactive | DNA FID counter inactive
O=C1NC(=S)S/C1=C\c1ccc(SCc2ccco2)o1	HCV NS3 hel inh 76, ZTA DNA inh 92 | NS3 hel confirm 81 | DNA FID counter inactive
CCCn1c(C(C)Nc2nc(-c3cc(Cl)c(N)c(Cl)c3)cs2)nc2cc(Cl)c(N3CCCCC3)cc21 (stereo not drawn)	none
CC1(C)CCC[C@]2(C)C(CS(=O)c3ccccc3)=C(C=O)CC[C@@H]12 (stereo partly drawn)	none (no result: HCV NS3 hel inh)
C/C(=C\C(=O)c1ccc(Cl)cc1)Nc1ccc(Br)cc1	HCV NS3 hel inh 47 | NS3 hel confirm inactive | DNA FID counter inactive
O=C(O)Cn1nnc(COc2ccccc2)n1	none
Cc1ccccc1OCC(=O)OCC(=O)NCc1ccco1	none (no result: HCV NS3 hel inh)
CC1CC(=O)c2c(cc3c(-c4c(O)cc(O)c5c(O)c6c(cc45)OC(C)CC6=O)c(O)cc(O)c3c2O)O1 (stereo not drawn)	HCV NS3 hel inh 98 | NS3 hel confirm 123 | DNA FID counter 72
O=C1CCCC2=C1C(c1ccncc1)c1c(nc(SCc3ccccc3Cl)[nH]c1=O)N2 (stereo not drawn)	none
N=C1C(c2nc(-c3ccc(Cl)cc3)cs2)=C(O)CN1NC(=O)c1ccc(O)cc1	none
COc1ccc(CCNC(=O)c2cc3c(=O)n4cccc(C)c4nc3n(Cc3ccco3)c2=N)cc1OC	HCV NS3 hel inh 38 | NS3 hel confirm inactive | DNA FID counter inactive
Cc1ccc(C2C(C#N)=C(N)SC(N)=C2C#N)c(C)c1	HCV NS3 hel inh 36 | NS3 hel confirm inactive | DNA FID counter inactive
Cc1cc2nc(=O)c(/C=C3\C=Nc4ccccc43)c(N)n2o1	HCV NS3 hel inh 43 | NS3 hel confirm inactive | DNA FID counter inactive
COc1ccccc1Nc1nc(N)nc(CSC(=S)N2CC(C)CC(C)C2)n1 (stereo not drawn)	none
O=[N+]([O-])c1cc([N+](=O)[O-])c2oc(-c3ccccc3)c(Br)c2c1O	HCV NS3 hel inh 45 (no result: ZTA DNA inh, HCV core dimer, EBNA-1 inhibitor) | NS3 hel confirm 74 | DNA FID counter 68
O=C(Nc1ccc(N2CCOCC2)cc1)c1cccc(S(=O)(=O)N2CCC(Cc3ccccc3)CC2)c1	none
CCCc1cc(=O)oc2c3c(cc(OCC(=O)NCCN4CCOCC4)c12)OC(C)(C)CC3	none
COc1ccc(OC)c(C2CC(=O)N3CN(c4ccccc4F)CSC3=C2C#N)c1 (stereo not drawn)	HCV NS3 hel inh 40 | NS3 hel confirm 66 | DNA FID counter inactive | DNA FID DR inactive
CN(C)S(=O)(=O)c1cccc(NC(=S)N/N=C/c2cc(Br)ccc2O)c1	HCV NS3 hel inh 46 | NS3 hel confirm 53 | DNA FID counter inactive
Cc1cccc[n+]1C1C(c2ccccc2)C(C#N)=C(C(=C=[N-])C#N)NC1(O)C1CC1 (stereo not drawn)	none
COCCn1c(=NC(=O)c2sc3ccccc3c2Cl)sc2cc(S(N)(=O)=O)ccc21	none
Fc1ccccc1COc1ccccc1/C=N/Nc1nc(N2CCCC2)nc(N2CCCC2)n1	none
CCc1sc(C(C2C(=O)CC(C)(C)CC2=O)C2C(=O)CC(C)(C)CC2=O)cc1[N+](=O)[O-]	HCV NS3 hel inh 59 | NS3 hel confirm 68 | DNA FID counter inactive
O=c1c2ccccc2oc2cc(OCc3cccc(F)c3)cc(O)c12	HCV NS3 hel inh 37 (no result: ZTA DNA inh, HCV core dimer, EBNA-1 inhibitor) | NS3 hel confirm inactive | DNA FID counter inactive
CCOC(=O)c1c(C)n(-c2ccc(C)cc2)c2c(C(C(C)=O)C(=O)O)c(Br)c(O)c(O)c12 (stereo not drawn)	none
Cc1cccc(NC(=O)CC2Nc3cccc4cccc(c34)NC2=O)c1 (stereo not drawn)	HCV NS3 hel inh 45 | NS3 hel confirm inactive | DNA FID counter inactive
Cc1cccc(-n2c(SCC(=O)c3c(N)n(C4CC4)c(=O)[nH]c3=O)nnc2N2CCOCC2)c1	none (no result: HCV NS3 hel inh, HCV core dimer, EBNA-1 inhibitor)
